Calls of active or inactive are those of the source. The calls are words filed in the database; no cut-off is given here.
Tests used:
[1] = target: BDNF/NT-3 growth factors receptor (Rattus norvegicus) (UniProt Q63604); assay: Agonist activity at TrkB in E17 rat primary rat cortical neurons assessed as AKT phosphorylation at Ser 473 after 15 mins by titration assay; assay type: functional
Method in brief: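 Primary cortical neurons were incubated with graded concentrations, starting at 10 nM, for 15 min. Phospho-Akt Ser473 was measured by sandwich ELISA on 20 µg of lysate. Data come from 2 replicated experiment sets, given as mean ± SEM. Comparisons used one-way ANOVA against control and Student's t-test between compounds.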

Mus musculus [2] = assay: Agonist activity at TrkA in C57BL/6J mouse brain lysate assessed as TrkA phosphorylation at Y794 at 5 mg/kg, po administered for 21 days by immunoblotting; assay type: functional, organism-based; design: dose 5 mg/kg
Method in brief: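 Adult male C57BL/6J mice, 8 per group, dosed orally by gavage once daily for 21 days; saline was the vehicle. Brain lysates were immunoblotted with anti-p-TrkA 794 and anti-p-TrkB 817.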

Mus musculus [3] = assay: Agonist activity at TrkB in C57BL/6J mouse brain assessed as AKT phosphorylation at Ser473 at 1 mg/kg, po after 1 to 16 hrs by immunoblotting; assay type: functional, organism-based; design: dose 1 mg/kg
Method in brief: (§1)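 C57BL/6J mice got a single oral dose of 1 mg/kg. Brains were collected at several time points, about 1 to 16 h after dosing. Lysates were immunoblotted for TrkB phosphorylation and for downstream Akt and MAPK phosphorylation.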

Mus musculus [4] = assay: Toxicity in C57BL/6J mouse assessed as pathological changes in kidney at 5 mg/kg, po for 3 weeks; assay type: organism-based; design: dose 5 mg/kg, route oral; conditions: in vivo, 504 h
Method in brief: (§2)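 Mice were dosed orally at 5 mg/kg for 3 weeks, with saline-treated controls. Major organs were examined for pathological changes, and a complete blood count was done.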

[5] = target: BDNF/NT-3 growth factors receptor (Rattus norvegicus) (UniProt Q63604); assay: Agonist activity at TrkB in E17 rat primary cortical neurons at 500 nM after 30 to 180 mins by immunoblotting; assay type: functional, cell-based; conditions: Cerebral cortex neuron
Method in brief: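 Rat primary cortical neurons were exposed to 500 nM compound for various times between 5 and 180 min. Lysates were immunoblotted for TrkB, Akt and MAPK phosphorylation.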

Mus musculus [6] = assay: Agonist activity at TrkB in C57BL/6J mouse brain assessed as MAPK phosphorylation at 1 mg/kg, po after 1 to 16 hrs by immunoblotting; assay type: functional, organism-based; design: dose 1 mg/kg; method in brief: as §1
HEK293 = assay: Cytotoxicity against human HEK293 cells assessed as inhibition of cell proliferation at up to 50 uM by MTT assay; assay type: cell-based
Mus musculus [7] = assay: Induction of neurogenesis in C57BL/6J mouse hippocampus dentate gyrus assessed as progenitor cell proliferation at 5 mg/kg, po administered for 21 days by DAPI and BrdU staining based fluorescence microscopy; assay type: functional, organism-based; design: dose 5 mg/kg
Method in brief: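 Adult male C57BL/6J mice were gavaged at 5 mg/kg for 21 days and then given BrdU at 50 mg/kg i.p. Mice were perfused with 4% paraformaldehyde 2 h later. Paraffin sections had citrate antigen retrieval and 2 N HCl treatment, then were stained with anti-BrdU-FITC at 4 °C for 16 h and with DAPI. BrdU-positive cells in the dentate gyrus were counted by fluorescence microscopy.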

Mus musculus [8] = assay: Toxicity in C57BL/6J mouse assessed as pathological changes in testis at 5 mg/kg, po for 3 weeks; assay type: organism-based; design: dose 5 mg/kg, route oral; conditions: in vivo, 504 h; method in brief: as §2
Mus musculus [9] = assay: Agonist activity at TrkB in C57BL/6J mouse brain assessed as AKT phosphorylation at 1 mg/kg, po after 1 to 16 hrs by immunoblotting; assay type: functional, organism-based; design: dose 1 mg/kg; method in brief: as §1

Sequence of BDNF/NT-3 growth factors receptor (Rattus norvegicus) (Q63604 whole entry): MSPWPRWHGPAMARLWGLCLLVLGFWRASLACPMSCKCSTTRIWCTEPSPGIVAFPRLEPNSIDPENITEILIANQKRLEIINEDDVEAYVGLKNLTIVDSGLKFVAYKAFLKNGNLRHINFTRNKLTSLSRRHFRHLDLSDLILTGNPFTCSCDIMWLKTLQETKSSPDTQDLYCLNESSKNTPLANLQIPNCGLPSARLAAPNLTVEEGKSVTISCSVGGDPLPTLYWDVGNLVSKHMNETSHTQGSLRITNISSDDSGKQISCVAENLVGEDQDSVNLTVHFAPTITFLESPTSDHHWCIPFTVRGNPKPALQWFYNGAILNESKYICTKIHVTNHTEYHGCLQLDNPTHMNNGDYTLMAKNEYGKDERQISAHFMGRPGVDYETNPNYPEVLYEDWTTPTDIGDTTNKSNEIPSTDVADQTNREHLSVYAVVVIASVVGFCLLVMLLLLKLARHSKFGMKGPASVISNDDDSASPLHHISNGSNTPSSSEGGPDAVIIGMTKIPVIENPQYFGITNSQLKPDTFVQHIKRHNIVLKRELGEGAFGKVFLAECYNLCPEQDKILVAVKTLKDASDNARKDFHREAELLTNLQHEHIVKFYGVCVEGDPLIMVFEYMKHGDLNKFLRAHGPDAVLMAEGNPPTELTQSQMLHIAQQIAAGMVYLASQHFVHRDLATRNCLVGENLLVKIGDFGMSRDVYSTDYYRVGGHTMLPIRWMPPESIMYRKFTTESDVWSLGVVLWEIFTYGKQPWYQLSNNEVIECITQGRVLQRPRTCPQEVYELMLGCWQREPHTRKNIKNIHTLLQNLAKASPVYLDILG

In the case of CN(C)c1ccc(-c2cc(=O)c3ccc(O)c(O)c3o2)cc1, the Activity [1] was “Dose-dependent effect”, the Activity (Mus musculus [2]) was “inactive” and the Activity (Mus musculus [3]) was “Active”. For the same molecule, the Activity (Mus musculus [4]) was “Non-toxic”, the Activity [5] was “inactive” and the Activity (Mus musculus [6]) was “Active”. The Activity (HEK293) was “Non-toxic”, the Activity (Mus musculus [7]) was “Active” and the Activity (Mus musculus [8]) was “Non-toxic”. For the same molecule, the Activity (Mus musculus [9]) was “Active”.

Reference: ChEMBL document CHEMBL1800034, “A synthetic 7,8-dihydroxyflavone derivative promotes neurogenesis and exhibits potent antidepressant effect” (J Med Chem, 2010)
